Experimental data from different studies.
Lines come from different studies, so protocols differ. pIC50, pKi: −log10 of the molar value.
Mode: inhibitor
SLCO1B1: Solute carrier organic anion transporter family member 1B1 (SLCO1B1, Homo sapiens, UniProt Q9Y6L6)
CYP1A2: Cytochrome P450 1A2 (CYP1A2, Homo sapiens, UniProt P05177)

O=C(O)COc1cccc(-c2nc(Nc3ccc4[nH]ncc4c3)c3ccccc3n2)c1  pIC50 (SLCO1B1; transporter uptake, radiometric): 6.41
O=C(CCCCCCC(=O)Nc1ccccc1)NO  pIC50 (CYP1A2; enzyme activity, fluorescence): 5.14
CSc1ccccc1C(=O)NCCn1cc(C(=O)NCc2cccc(C)n2)c(=O)c2cc3c(cc21)OC(F)(F)O3  pIC50 (CYP1A2; enzyme activity; human, liver microsomes; 20 min, without NADPH, with preincubation): < 4.00
CC(=O)O[C@H]1[C@H](O[C@H]2CC[C@]34C[C@]35CC[C@]3(C)[C@@H]([C@@]6(C)CC[C@@H](C(C)(C)O)O6)[C@@H](O)C[C@@]3(C)[C@@H]5C[C@H](O[C@@H]3O[C@H](CO)[C@@H](O)[C@H](O)[C@H]3O)[C@H]4C2(C)C)OC[C@@H](OC(C)=O)[C@@H]1O  pIC50 (CYP1A2; enzyme activity; human, liver microsomes): < 3.70
CC[C@H](C)[C@@H]([C@@H](CC(=O)N1CCC[C@H]1[C@H](OC)[C@@H](C)C(=O)N[C@@H](Cc1ccccc1)C(=O)NCCCO)OC)N(C)C(=O)[C@@H](NC(=O)[C@H](C(C)C)N(C)C)C(C)C  pKi (Cytochrome P450 3A4 (CYP3A4, Homo sapiens, UniProt P08684); enzyme activity): 4.66
CSc1ccccc1C(=O)NCCn1cc(C(=O)NCc2cccc(C)n2)c(=O)c2cc3c(cc21)OCO3  pIC50 (CYP1A2; enzyme activity; human, liver microsomes; 20 min, without NADPH, with preincubation): < 4.00
NC/C(=C\F)COc1cccc(Cn2c(=S)[nH]c(=O)c3[nH]cnc32)c1  inhibition (SLCO1B1; transporter uptake; 30 µM): < 50%
CC(C)(O)[C@@H]1CC[C@](C)([C@H]2[C@@H](O)C[C@@]3(C)[C@@H]4C[C@H](O[C@@H]5O[C@H](CO)[C@@H](O)[C@H](O)[C@H]5O)[C@H]5C(C)(C)[C@@H](O[C@@H]6OC[C@@H](O)[C@H](O)[C@H]6O)CC[C@@]56C[C@@]46CC[C@]23C)O1  pIC50 (CYP1A2; enzyme activity; human, liver microsomes): < 3.70
